Data set [1] deals with Ribosomal protein S6 kinase alpha-3 (Homo sapiens) (UniProt P51812). Description: Binding affinity to wild-type human partial length N-terminal RSK2 kinase domain 1 (M1 to D394 residues) expressed in mammalian expression system assessed as remaining unbound target protein level at 1000 nM by Kinomescan method relative to control.
Data set [2] can be described thus: AUC (0 to t) in beagle dog at 2 mg/kg, iv by LC-MS/MS analysis. In kind it is ADME, organism-based, Canis lupus familiaris. The following applies: in vivo. In a few lines:
(§1)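 Non-compartmental PK. Male SD rats 190-210 g, mice and beagle dogs acclimatized one week, fasted 12 h with water, split into iv and po groups (mice 48, rats 6, dogs 6). iv 3/3/2 mg/kg (mice/rats/dogs); po 10/20/10 mg/kg; vehicle DMSO in 5% glucose water. Blood at 2 or 5 to 720 min; plasma protein-precipitated with methanol, caffeine internal standard, LC-MS/MS.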

Data set [3] has as its target G protein-coupled receptor kinase 3 (Homo sapiens) (UniProt P35626). Kind of data set: Binding affinity to wild-type human full length GRK3 (M1 to L688 residues) expressed in mammalian expression system assessed as remaining unbound target protein level at 1000 nM by Kinomescan method relative to control. In a few lines:
(§2)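 KINOMEscan competition binding profile across a panel of 468 kinases and mutants, with the inhibitor tested at a single concentration of 1 μM. Binding is reported as percent of control, meaning signal relative to a DMSO control.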

The target in data set [4] is Serine/threonine-protein kinase BRSK2 (Homo sapiens) (UniProt Q8IWQ3). Kind of data set: Binding affinity to wild-type human full length BRSK2 (M1 to L674 residues) expressed in bacterial expression system assessed as remaining unbound target protein level at 1000 nM by Kinomescan method relative to control. A digest of the protocol:
(§3)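 Single-point competition binding screen across a panel of 468 kinases and mutants, with the inhibitor at 1 μM. Binding is read out as percent of a DMSO control, and targets below 1 percent control were classed as strong binders.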

The target of data set [5] is Insulin receptor-related protein (Homo sapiens) (UniProt P14616). Kind of data set: Binding affinity to wild-type human partial length INSRR (R950 to E1278 residues) expressed in bacterial expression system assessed as remaining unbound target protein level at 1000 nM by Kinomescan method relative to control.
Data set [6] concerns the target Serine/threonine-protein kinase 4 (Homo sapiens) (UniProt Q13043). Description: Binding affinity to wild-type human full length MST1 (M1 to F487 residues) expressed in bacterial expression system assessed as remaining unbound target protein level at 1000 nM by Kinomescan method relative to control. A digest of the protocol: as §2
For data set [7], the target named is Vascular endothelial growth factor receptor 2 (Homo sapiens, UniProt P35968). Description: Binding affinity to wild-type human partial length VEGFR2 (R787 to P1253 residues) expressed in mammalian expression system assessed as remaining unbound target protein level at 1000 nM by Kinomescan method relative to control. To be noted: read-out: Activity.
Data set [8] has as its target Serine/threonine-protein kinase D1 (Homo sapiens) (UniProt Q15139). Description: Binding affinity to wild-type human partial length PRKD1 (G551 to E870 residues) expressed in bacterial expression system assessed as remaining unbound target protein level at 1000 nM by Kinomescan method relative to control.
In data set [9] the target is Cyclin-Y/Cyclin-dependent kinase 16 (Homo sapiens, UniProt Q00536). Kind of data set: Inhibition of recombinant GST-tagged inactive state of human CDK16 (108 to end residues)/cyclin Y (2 to end residues). It is filed as protein-complex assay.
Data set [10] is filed under the species Homo sapiens. Kind of data set: Induction of apoptosis in human MEC1 cells assessed as decrease in MCL-1 level after 2 hrs by immunoblotting analysis. In kind it is functional, cell-based.
In data set [11] the target is Cyclin-dependent kinase 9 (Homo sapiens, UniProt P50750). Kind of data set: Inhibition of CDK9 in human MV4-11 cells assessed as decrease in phosphorylation at Thr 186 residues up to 3 uM after 2 hrs by immunoblotting analysis. It is filed as cell-based.
Data set [12] concerns the target Mitogen-activated protein kinase 3 (Homo sapiens) (UniProt P27361). Kind of data set: Binding affinity to wild-type human full length ERK1 (M1 to P379 residues) expressed in bacterial expression system assessed as remaining unbound target protein level at 1000 nM by Kinomescan method relative to control. A digest of the protocol:
as §3

The test system of data set [13] is Phosphatidylinositol 4,5-bisphosphate 3-kinase catalytic subunit alpha isoform (Homo sapiens), P42336 [C420R]. Description: Binding affinity to human partial length PIK3CA C420R mutant (R108 to N1068 residues) expressed in mammalian expression system assessed as remaining unbound target protein level at 1000 nM by Kinomescan method relative to control. A digest of the protocol: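 KINOMEscan competition-binding profiling across the panel of 468 kinases and mutants, with inhibitor tested at 1 μM. Binding is expressed as percent of control, with DMSO as the reference control.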

Data set [14] addresses Serine/threonine-protein kinase 16 (Homo sapiens) (UniProt O75716). Description: Binding affinity to wild-type human partial length STK16 (G11 to I305 residues) expressed in bacterial expression system assessed as remaining unbound target protein level at 1000 nM by Kinomescan method relative to control.
For data set [15], the target named is Ephrin type-A receptor 5 (Homo sapiens) (UniProt P54756). Description: Binding affinity to wild-type human partial length EPHA5 (T627 to V930 residues) expressed in bacterial expression system assessed as remaining unbound target protein level at 1000 nM by Kinomescan method relative to control.
Data set [16] in a line: AUC (0 to t) in mouse at 10 mg/kg, po by LC-MS/MS analysis. In kind it is ADME, organism-based. To be noted: in vivo. A digest of the protocol: as §1
Data set [17] has as its target Cyclin-dependent kinase 4/cyclin D1 (Homo sapiens) (UniProt P11802+P24385). Description: Binding affinity to wild-type human full length CDK4/cyclinD1 (M1 to E303 residues) expressed in mammalian expression system assessed as remaining unbound target protein level at 1000 nM by Kinomescan method relative to control. In a few lines:
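KINOMEscan competitive binding profile at 1 μM inhibitor. Remaining target binding reported as percent of DMSO control.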

Data set [18] concerns the target 5'-AMP-activated protein kinase catalytic subunit alpha-2 (Homo sapiens) (UniProt P54646). Description: Binding affinity to wild-type human partial length AMPK alpha2 (M1 to E306 residues) expressed in bacterial expression system assessed as remaining unbound target protein level at 1000 nM by Kinomescan method relative to control. A digest of the protocol: (§4)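 Profiled in a KINOMEscan binding panel with the inhibitor at a single concentration of 1 μM. Binding to each kinase was read out as percent of control, relative to a DMSO control. Strong binders were defined as those with a percent control value below 1.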

Data set [19] addresses Serine/threonine-protein kinase 17B (Homo sapiens) (UniProt O94768). Kind of data set: Binding affinity to wild-type human full length DRAK2 (M1 to C372 residues) expressed in bacterial expression system assessed as remaining unbound target protein level at 1000 nM by Kinomescan method relative to control. In a few lines: as §3
The target in data set [20] is NT-3 growth factor receptor (Homo sapiens) (UniProt Q16288). Description: Binding affinity to wild-type human partial length TRKC (Q531 to G825 residues) expressed in mammalian expression system assessed as remaining unbound target protein level at 1000 nM by Kinomescan method relative to control.
Data set [21] has as its target Serine/threonine-protein kinase SIK2 (Homo sapiens) (UniProt Q9H0K1). Description: Binding affinity to wild-type human full length SIK2 (M1 to N926 residues) expressed in bacterial expression system assessed as remaining unbound target protein level at 1000 nM by Kinomescan method relative to control. In a few lines: as §4

The source made the active and inactive calls.

Phosphatidylinositol 4,5-bisphosphate 3-kinase catalytic subunit alpha isoform (Homo sapiens), P42336 [C420R], sequence (P42336 whole entry C420R, the tested form may be a part, canonical isoform): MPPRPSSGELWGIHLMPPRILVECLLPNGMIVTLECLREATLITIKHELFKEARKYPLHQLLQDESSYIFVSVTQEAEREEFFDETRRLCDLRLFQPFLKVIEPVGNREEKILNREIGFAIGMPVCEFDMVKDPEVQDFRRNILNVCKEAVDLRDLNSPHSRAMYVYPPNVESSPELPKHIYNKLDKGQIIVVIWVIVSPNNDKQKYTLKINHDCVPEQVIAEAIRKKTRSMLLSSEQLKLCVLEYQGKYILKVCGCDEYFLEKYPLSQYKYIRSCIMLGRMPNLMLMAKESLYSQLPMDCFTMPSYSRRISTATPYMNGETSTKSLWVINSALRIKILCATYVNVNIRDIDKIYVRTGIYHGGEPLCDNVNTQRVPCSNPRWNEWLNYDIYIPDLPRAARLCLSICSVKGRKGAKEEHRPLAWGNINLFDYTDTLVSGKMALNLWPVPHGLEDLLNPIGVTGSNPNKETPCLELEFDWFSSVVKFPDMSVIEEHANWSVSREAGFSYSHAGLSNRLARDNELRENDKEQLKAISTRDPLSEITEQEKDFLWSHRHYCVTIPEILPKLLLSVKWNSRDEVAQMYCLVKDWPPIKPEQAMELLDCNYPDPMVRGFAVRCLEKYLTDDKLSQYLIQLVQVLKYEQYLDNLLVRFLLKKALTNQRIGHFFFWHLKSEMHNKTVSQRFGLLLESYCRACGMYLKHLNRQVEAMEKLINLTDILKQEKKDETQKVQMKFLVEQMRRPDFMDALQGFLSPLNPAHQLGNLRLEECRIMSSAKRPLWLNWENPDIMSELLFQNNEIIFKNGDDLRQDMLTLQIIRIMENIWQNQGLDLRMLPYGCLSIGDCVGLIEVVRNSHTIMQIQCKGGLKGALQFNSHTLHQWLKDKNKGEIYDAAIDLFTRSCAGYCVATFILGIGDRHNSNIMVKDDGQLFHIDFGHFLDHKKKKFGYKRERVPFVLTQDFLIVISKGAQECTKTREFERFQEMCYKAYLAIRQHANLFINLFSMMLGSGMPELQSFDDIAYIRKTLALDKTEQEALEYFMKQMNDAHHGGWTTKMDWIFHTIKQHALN
Serine/threonine-protein kinase 16 (Homo sapiens), sequence (O75716 whole entry, the tested form may be a part): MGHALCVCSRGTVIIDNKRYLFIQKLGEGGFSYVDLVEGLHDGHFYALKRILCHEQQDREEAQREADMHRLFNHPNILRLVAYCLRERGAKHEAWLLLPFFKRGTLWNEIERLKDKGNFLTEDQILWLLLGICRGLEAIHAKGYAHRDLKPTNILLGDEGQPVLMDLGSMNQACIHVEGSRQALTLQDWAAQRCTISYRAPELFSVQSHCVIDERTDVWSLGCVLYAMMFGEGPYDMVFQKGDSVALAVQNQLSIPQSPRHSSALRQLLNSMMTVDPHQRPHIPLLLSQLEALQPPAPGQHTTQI
Ephrin type-A receptor 5 (Homo sapiens), sequence (P54756 whole entry, the tested form may be a part): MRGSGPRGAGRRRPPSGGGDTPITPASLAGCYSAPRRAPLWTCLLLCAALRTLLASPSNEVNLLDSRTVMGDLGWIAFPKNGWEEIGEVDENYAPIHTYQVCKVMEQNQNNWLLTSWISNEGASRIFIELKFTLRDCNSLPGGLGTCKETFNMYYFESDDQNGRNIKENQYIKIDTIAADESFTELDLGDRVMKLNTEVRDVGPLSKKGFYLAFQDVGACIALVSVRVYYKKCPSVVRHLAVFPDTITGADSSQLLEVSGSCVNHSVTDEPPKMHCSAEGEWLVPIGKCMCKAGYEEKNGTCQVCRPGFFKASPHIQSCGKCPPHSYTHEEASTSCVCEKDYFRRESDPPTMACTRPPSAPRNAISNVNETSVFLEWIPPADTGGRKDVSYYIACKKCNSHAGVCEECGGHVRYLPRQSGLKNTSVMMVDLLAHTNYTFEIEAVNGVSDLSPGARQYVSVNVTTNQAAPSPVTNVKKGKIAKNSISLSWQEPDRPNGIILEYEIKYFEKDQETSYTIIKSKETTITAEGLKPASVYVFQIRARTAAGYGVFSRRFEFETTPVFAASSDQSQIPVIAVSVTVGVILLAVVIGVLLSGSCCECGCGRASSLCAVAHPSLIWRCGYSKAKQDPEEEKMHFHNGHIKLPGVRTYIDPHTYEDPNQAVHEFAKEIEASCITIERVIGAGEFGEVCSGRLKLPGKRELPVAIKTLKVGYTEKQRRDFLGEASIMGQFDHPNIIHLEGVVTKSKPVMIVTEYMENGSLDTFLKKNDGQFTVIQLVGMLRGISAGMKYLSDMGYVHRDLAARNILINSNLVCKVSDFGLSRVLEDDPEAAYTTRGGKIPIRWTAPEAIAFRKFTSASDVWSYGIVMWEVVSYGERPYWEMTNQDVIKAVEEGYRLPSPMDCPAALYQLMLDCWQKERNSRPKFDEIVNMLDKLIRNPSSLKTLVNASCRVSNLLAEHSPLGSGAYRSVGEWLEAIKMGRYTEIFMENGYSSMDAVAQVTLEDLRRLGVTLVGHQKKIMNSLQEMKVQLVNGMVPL
Serine/threonine-protein kinase SIK2 (Homo sapiens), sequence (Q9H0K1 whole entry, looked up, the tested form may be a part): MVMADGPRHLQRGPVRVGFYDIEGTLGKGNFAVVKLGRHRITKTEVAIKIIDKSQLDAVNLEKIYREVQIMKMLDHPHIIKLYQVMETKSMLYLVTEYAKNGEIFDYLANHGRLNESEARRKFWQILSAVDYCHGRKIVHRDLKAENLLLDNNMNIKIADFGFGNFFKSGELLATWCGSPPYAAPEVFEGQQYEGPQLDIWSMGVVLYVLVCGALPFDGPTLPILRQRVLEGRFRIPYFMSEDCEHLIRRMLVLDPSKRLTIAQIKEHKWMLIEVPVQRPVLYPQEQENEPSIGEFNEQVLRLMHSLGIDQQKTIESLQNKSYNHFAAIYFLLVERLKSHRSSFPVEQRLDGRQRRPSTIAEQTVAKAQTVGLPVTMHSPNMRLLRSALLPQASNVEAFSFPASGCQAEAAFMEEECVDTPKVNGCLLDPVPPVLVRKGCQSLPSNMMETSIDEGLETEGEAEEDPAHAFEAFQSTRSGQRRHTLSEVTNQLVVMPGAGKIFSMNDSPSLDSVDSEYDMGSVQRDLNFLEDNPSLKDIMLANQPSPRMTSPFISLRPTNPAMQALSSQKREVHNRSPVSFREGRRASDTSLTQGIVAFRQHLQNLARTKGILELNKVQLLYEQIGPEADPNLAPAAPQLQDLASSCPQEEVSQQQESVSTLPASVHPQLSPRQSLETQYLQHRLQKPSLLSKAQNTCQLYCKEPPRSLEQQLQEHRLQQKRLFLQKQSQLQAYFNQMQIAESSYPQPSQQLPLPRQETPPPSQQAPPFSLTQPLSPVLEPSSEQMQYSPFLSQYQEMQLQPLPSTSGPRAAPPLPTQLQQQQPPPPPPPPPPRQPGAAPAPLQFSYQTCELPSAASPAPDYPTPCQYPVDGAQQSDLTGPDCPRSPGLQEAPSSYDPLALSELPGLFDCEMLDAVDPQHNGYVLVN
Serine/threonine-protein kinase 4 (Homo sapiens), sequence (Q13043 whole entry, the tested form may be a part): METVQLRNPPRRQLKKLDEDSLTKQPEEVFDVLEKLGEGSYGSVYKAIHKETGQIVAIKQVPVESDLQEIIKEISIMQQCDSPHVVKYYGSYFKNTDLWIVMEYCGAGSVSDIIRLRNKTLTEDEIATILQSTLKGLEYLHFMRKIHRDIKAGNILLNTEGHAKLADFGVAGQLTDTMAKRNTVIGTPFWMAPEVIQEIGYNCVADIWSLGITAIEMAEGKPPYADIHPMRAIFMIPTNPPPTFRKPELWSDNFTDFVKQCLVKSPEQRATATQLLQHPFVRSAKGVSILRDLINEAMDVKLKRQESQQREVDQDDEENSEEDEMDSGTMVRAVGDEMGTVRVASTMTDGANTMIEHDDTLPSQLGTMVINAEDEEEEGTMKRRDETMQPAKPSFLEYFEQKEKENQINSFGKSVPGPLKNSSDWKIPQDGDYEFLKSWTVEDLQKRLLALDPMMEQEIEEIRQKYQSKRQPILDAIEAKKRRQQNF
Cyclin-dependent kinase 9, sequence (P50750 whole entry, the tested form may be a part): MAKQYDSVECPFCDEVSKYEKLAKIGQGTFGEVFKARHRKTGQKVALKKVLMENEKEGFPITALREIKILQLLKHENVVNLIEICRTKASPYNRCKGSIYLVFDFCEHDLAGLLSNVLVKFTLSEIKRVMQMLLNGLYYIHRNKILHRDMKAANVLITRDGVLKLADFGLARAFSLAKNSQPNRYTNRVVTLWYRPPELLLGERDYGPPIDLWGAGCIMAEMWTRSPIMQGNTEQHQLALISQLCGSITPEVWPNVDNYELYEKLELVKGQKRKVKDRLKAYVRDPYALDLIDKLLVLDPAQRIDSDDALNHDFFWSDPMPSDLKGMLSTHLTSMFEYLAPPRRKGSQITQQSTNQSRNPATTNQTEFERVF
5'-AMP-activated protein kinase catalytic subunit alpha-2 (Homo sapiens), sequence (P54646 whole entry, looked up, the tested form may be a part): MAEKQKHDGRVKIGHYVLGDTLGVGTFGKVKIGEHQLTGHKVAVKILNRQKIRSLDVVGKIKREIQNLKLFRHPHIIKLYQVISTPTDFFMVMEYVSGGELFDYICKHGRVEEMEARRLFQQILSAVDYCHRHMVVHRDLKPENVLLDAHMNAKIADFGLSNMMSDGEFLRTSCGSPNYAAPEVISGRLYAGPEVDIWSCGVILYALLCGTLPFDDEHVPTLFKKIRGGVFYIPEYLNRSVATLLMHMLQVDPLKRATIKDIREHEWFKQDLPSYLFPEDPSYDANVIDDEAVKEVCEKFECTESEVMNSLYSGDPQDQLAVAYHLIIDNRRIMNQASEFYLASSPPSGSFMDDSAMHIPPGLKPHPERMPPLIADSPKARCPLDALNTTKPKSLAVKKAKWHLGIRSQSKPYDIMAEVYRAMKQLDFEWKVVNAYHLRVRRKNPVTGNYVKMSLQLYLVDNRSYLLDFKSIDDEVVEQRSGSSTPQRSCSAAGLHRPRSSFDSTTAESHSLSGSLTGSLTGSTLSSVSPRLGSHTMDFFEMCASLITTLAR

Turning to `COCCN[C@H]1CC[C@H](Nc2cc(-c3csc(NCC4(C#N)CCOCC4)n3)c(Cl)cn2)CC1`, the Activity in data set [1] amounted to 100%; in data set [3] it was 42%; in data set [4] it was 75%; in data set [5], 92%; in [6], 99%; in data set [8] it was 48%. The Activity result in data set [10] is “Dose-dependent effect”; in data set [12] it was 90%; in data set [13] it was 100%; in [14], 76%; in [15], 97%; in [17], 69%. Further, the Activity is 100% in [18], 89% in data set [19], 89% in data set [20] and 100% in data set [21]. For the same compound, the exposure AUC(0-t) in data set [2] is 2010 ng·h/mL; in data set [16] it was 591 ng·h/mL. Further, the activity at 1 µM in data set [7] is 98%. Also, the concentration for half-maximal inhibition (IC50) in data set [9] was 292 nM. The inhibition result in data set [11] was “inactive”.

The values above are taken from ChEMBL document CHEMBL4261600 (Eur J Med Chem, 2018).
